Reference: ChEMBL document CHEMBL3272328, “Novel analogs of tricyclic psychopharmacological agents” (J Med Chem, 1976)
Activity calls are given as the source filed them. No cut-off for these calls is given here.

Legend:
Mus musculus [1] = experiment: Antidepressant activity in pargyline-pretreated mouse assessed as potentiation of serotonin-induced tremor, head movements, abducted limbs and irritability at 25 mg/kg, po treated 4 hrs prior to serotonin-challenge; type: functional, organism-based; design: dose 25 mg/kg
Summary of the method: (§1)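 Mice received pargyline 40 mg/kg po, then the test drug po. They were challenged with 5-hydroxytryptophan 100 mg/kg ip either 1 or 4 hr later. Central responses were rated on the 1–3 scale (slight, moderate, marked). Three mice per dose.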

[2] = Toxicity in ip dosed mouse; type: organism-based; conditions: in vivo
Mus musculus [3] = experiment: Antidepressant activity in pargyline-pretreated mouse assessed as potentiation of serotonin-induced tremor, head movements, abducted limbs and irritability at 50 mg/kg, po treated 4 hrs prior to serotonin-challenge; type: functional, organism-based; design: dose 50 mg/kg; summary of the method: as §1
Mus musculus [4] = experiment: Antidepressant activity in pargyline-pretreated mouse assessed as potentiation of serotonin-induced tremor, head movements, abducted limbs and irritability at 100 mg/kg, po treated 4 hrs prior to serotonin-challenge; type: functional, organism-based; design: dose 100 mg/kg; summary of the method: as §1
Mus musculus [5] = experiment: Antidepressant activity in pargyline-pretreated mouse assessed as potentiation of serotonin-induced tremor, head movements, abducted limbs and irritability at 100 mg/kg, po treated 1 hr prior to serotonin-challenge; type: functional, organism-based; design: dose 100 mg/kg; summary of the method: as §1
Mus musculus [6] = experiment: Antipsychotic activity in mouse assessed as change in methamphetamine-induced hyperactivity at 5 mg/kg, po relative to control; type: functional, organism-based; design: dose 5 mg/kg
Summary of the method: (§2)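 Mice were premedicated po with the test compound, then given methamphetamine 3 mg/kg sc. Motor activity was counted in photocell chambers, three mice per chamber and nine per dose. Counts are mean ± SE, expressed as % change from methamphetamine-only controls. Analysis was ANOVA followed by t test or Mann-Whitney U, with p < 0.05.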

[7] = Toxicity in po dosed mouse; type: organism-based; conditions: in vivo
Mus musculus [8] = experiment: Antidepressant activity in pargyline-pretreated mouse assessed as potentiation of serotonin-induced tremor, head movements, abducted limbs and irritability at 50 mg/kg, po treated 1 hr prior to serotonin-challenge; type: functional, organism-based; design: dose 50 mg/kg; summary of the method: as §1
Mus musculus [9] = experiment: Antipsychotic activity in mouse assessed as change in methamphetamine-induced hyperactivity at 50 mg/kg, po relative to control; type: functional; summary of the method: as §2
Mus musculus [10] = experiment: Antidepressant activity in pargyline-pretreated mouse assessed as potentiation of serotonin-induced tremor, head movements, abducted limbs and irritability at 25 mg/kg, po treated 1 hr prior to serotonin-challenge; type: functional, organism-based; design: dose 25 mg/kg; summary of the method: as §1
Mus musculus [11] = experiment: Antidepressant activity in pargyline-pretreated mouse assessed as potentiation of DL-DOPA-induced jumping, fighting and squeaking at 25 mg/kg, po treated 4 hrs prior to DL-DOPA-challenge; type: functional, organism-based; design: dose 25 mg/kg
Summary of the method: (§3)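 Mice were pretreated with pargyline 40 mg/kg po, given the test drug po 4 hr before the challenge, then challenged with DL-Dopa 200 mg/kg. The motor response (motor activity, jumping, fighting, squeaking/irritability) was graded slight (1), moderate (2) or marked (3). Four mice per dose.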

Mus musculus [12] = experiment: Antidepressant activity in pargyline-pretreated mouse assessed as potentiation of DL-DOPA-induced jumping, fighting and squeaking at 100 mg/kg, po treated 4 hrs prior to DL-DOPA-challenge; type: functional, organism-based; design: dose 100 mg/kg; summary of the method: as §3
Mus musculus [13] = experiment: Antipsychotic activity in po dosed mouse assessed as change in methamphetamine-induced hyperactivity; type: functional
Summary of the method: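 Mice were given test compound orally […] with a 4-hr pretreatment, then methamphetamine 3 mg/kg sc. Three mice were placed per photocell motor-activity chamber, with nine mice per dose. Photocell counts (mean ± SE) were compared with methamphetamine-treated controls and expressed as % change. Significance (p < 0.05) was tested by analysis of variance, then t test or Mann-Whitney U test.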

Mus musculus [14] = experiment: Antidepressant activity in pargyline-pretreated mouse assessed as potentiation of DL-DOPA-induced jumping, fighting and squeaking at 5 mg/kg, po treated 4 hrs prior to DL-DOPA-challenge; type: functional, organism-based; design: dose 5 mg/kg; summary of the method: as §3
Mus musculus [15] = experiment: Antipsychotic activity in mouse assessed as change in methamphetamine-induced hyperactivity at 20 mg/kg, po relative to control; type: functional; summary of the method: as §2
Mus musculus [16] = experiment: Antidepressant activity in pargyline-pretreated mouse assessed as potentiation of DL-DOPA-induced jumping, fighting and squeaking at 10 mg/kg, po treated 4 hrs prior to DL-DOPA-challenge; type: functional, organism-based; design: dose 10 mg/kg; summary of the method: as §3
Mus musculus [17] = experiment: Antipsychotic activity in mouse assessed as change in methamphetamine-induced hyperactivity at 10 mg/kg, po relative to control; type: functional; summary of the method: as §2
Mus musculus [18] = experiment: Antidepressant activity in pargyline-pretreated mouse assessed as potentiation of DL-DOPA-induced jumping, fighting and squeaking at 20 mg/kg, po treated 4 hrs prior to DL-DOPA-challenge; type: functional, organism-based; design: dose 20 mg/kg; summary of the method: as §3

Compound | Activity (Mus musculus [1]) | LD50 [2] [mg/kg] | Activity (Mus musculus [3]) | Activity (Mus musculus [4]) | Activity (Mus musculus [5]) | Activity (Mus musculus [6]) | LD50 [7] [mg/kg] | Activity (Mus musculus [8]) | Activity (Mus musculus [9]) [%] | Activity (Mus musculus [10]) | Activity (Mus musculus [11]) | Activity (Mus musculus [12]) | ED50 (Mus musculus [13]) [mg/kg] | Activity (Mus musculus [14]) | Activity (Mus musculus [15]) [%] | Activity (Mus musculus [16]) | Activity (Mus musculus [17]) [%] | Activity (Mus musculus [18])
CN1C2CCC1CC(=C1c3ccccc3CCc3ccccc31)C2 | inactive | 30 | inactive | inactive | Active | inactive | 100 | inactive | 14 | inactive | inactive | Active | – | – | – | – | – | –
CN(C)CCCN1c2ccccc2CCc2ccc(Cl)cc21 [CLOMIPRAMINE] | Active | – | Active | Active | Active | – | – | Active | – | Active | – | – | 5 | – | – | – | – | –
CN(C)CCCN1c2ccccc2CCc2ccccc21 [IMIPRAMINE] | – | – | – | – | – | inactive | – | – | – | – | Active | Active | – | inactive | 32 | Active | 19 | –
CN1C2CCC1CC(C1(O)c3ccccc3CCc3ccccc31)C2 (stereo not given) | – | – | – | – | – | inactive | – | – | 11 | – | Active | Active | – | – | – | – | – | –
CN(C)C1CCCCC(=C2c3ccccc3CCc3ccccc32)C1 (stereo not given) | – | – | – | – | inactive | inactive | – | inactive | 11 | inactive | Active | Active | – | – | – | – | – | –
CN1CC2C(C1)C21c2ccccc2CCc2ccc(Cl)cc21 (stereo not given) | Active | – | Active | Active | Active | inactive | – | inactive | 29 | inactive | Active | Active | – | – | – | – | – | –
CN(C)C1C=C(C2c3ccccc3C=Cc3ccccc32)CCC1 (stereo not given) | inactive | – | Active | Active | Active | inactive | – | Active | 23 | inactive | Active | Active | – | inactive | – | Active | – | Active
